From PubChem
L major viab: inhibitors of Leishmania major promastigote growth | Leishmania major promastigotes, resazurin fluorescence viability | inhibition, % at 10 µM | hit rate 9% among 200,000; in the data active = inhibition above about 50%;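 also: promastigotes grown with compound for 44 hours at 28 °C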
CHOP inhibitor: CHOP inhibition in unfolded protein response | CHO-K1 CHOP-promoter luciferase, tunicamycin-induced, 15-18 h | inhibition, % at 10 µM | hit rate 3.8% among 220,000 | AID 2732;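 active = compounds that reduced the stress-induced luciferase reporter signal by more than about 70% of percent inhibition, limit read from the data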;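 also: 0% = tunicamycin plus vehicle and 100% = wells without tunicamycin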
Dynein cargo inh: dynein cargo transport inhibition; 3617.4 mouse cells, GR-EGFP nuclear translocation imaging; test concentration mostly 20 µM; stimulated with dexamethasone, 1 µM; active compounds read low; hit rate 0.47% among 220,000; z-score, hits read low;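 active = plate z-score of nuclear minus cytoplasmic receptor signal below a set negative limit, without overly bright fluorescence or cell loss, cut at about -3.5 in these data, passing the limit was not always enough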;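 also: z-score of nuclear minus cytoplasmic ring GR-EGFP intensity difference per well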
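Medium: Induction medium lacking tetracycline, stripped serum | Probe or stimulus: 1.0 µM final dexamethasone stimulus | Schedule: 48 h induction, then 1 h compound, then 30 min agonist, 37 °C | Signal: Automated 10x imaging of fixed Hoechst-stained cells | Evaluation: Per-cell GR-EGFP intensity, nucleus versus surrounding cytoplasmic ring, well-averaged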
UPR XBP1 act: adaptive UPR (XBP1) activation; activation, % at 20 µM; hit rate 0.33% among 330,000; AID 463104; CHO-XBP1 luciferase reporter, IRE1-XBP1 UPR activation, luminescence; percent of tunicamycin response, DMSO as zero;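 active = versus positive control, 20 µM dose yields 30% or more activation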;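 also: 100% = tunicamycin at 10 µg/mL and 0% = DMSO only wells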
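Signal: luciferase luminescence; Assay system: CHO-XBP1 luciferase reporter cells; Amount: one thousand reporter cells per well; Dosing: 20 µM single concentration, DMSO 1%; Benchmarks: high control tunicamycin 10 µg/mL final, low control DMSO vehicle only; Schedule: 6 h compound exposure at 37 °C, 5% CO2; Evaluation: percent activation relative to tunicamycin reference.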
T cruzi repl: T. cruzi replication inhibition; T. cruzi beta-gal in NIH3T3, luminescence, 90 h; inhibition, % (no concentration beside the values); hit rate 1.4% among 300,000;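 active = mean inhibition across valid replicates above about 55%, limit read from the data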;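 also: signal also drops with host cell toxicity which is not excluded here; 0% = plate median of DMSO wells and 100% = zero luminescence signal; higher percent means less beta-gal luminescence so fewer parasites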
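assay system = mouse NIH/3T3 fibroblasts infected with β-gal-expressing T. cruzi Tulahuen C4 | input = 5,000 NIH/3T3 host cells per well | buffer or medium = DMEM plus 2% FBS | timing = 3 h host attachment, then at least 90 h co-culture | measured by = GalScreen luminescence, 60 min | evaluation = luminescence reflecting intracellular parasite burden, expressed as percent inhibition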
UPR CHOP act: apoptotic UPR (CHOP) activation | AID 449763 | hit rate 0.34% among 330,000 | CHO-CHOP luciferase reporter, luminescence; percent of tunicamycin response over DMSO baseline | activation, % at 10 µM;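 active = at 10 µM dose, activation of 40% or more, normalized to positive control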;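 also: 100% = tunicamycin at 10 µg/mL and 0% = DMSO alone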
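System: CHO-CHOP luciferase reporter cell line | Buffer or medium: F12 medium containing 10% fetal bovine serum | Doses: One dose, 10 µM in 0.5% DMSO | Times: 6 h compound exposure at 37 °C after overnight seeding | Signal: Luciferase luminescence | Read-out: % activation vs tunicamycin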
* = called active by the depositor; . = not tested or not shown. Shown is part of a subset that was picked to be rich in hits.

SMILES	L major viab	CHOP inhibitor	Dynein cargo inh	UPR XBP1 act	T cruzi repl	UPR CHOP act
O=C(Nc1nc(-c2ccc(Cl)cc2Cl)cs1)c1ccc(OCC2CCCO2)cc1 (stereo not drawn)	12	51	-0.58	3	32	9
COc1ccc(N2CCN(CCCNC(=O)CN3CCN(Cc4ccccc4C)C3=O)CC2)cc1	30	2	0.048	-2	3	-2
Cc1cc(C=C2C(=O)c3ccccc3C2=O)c(C)n1-c1ccccc1	1	84*	0.12	-4	0	-8
CCOC(=O)c1cnc2c(-c3ccccc3)cnn2c1N	6	80*	1.9	1	0	6
Cc1ccc(C(=O)C[n+]2cccc3ccccc32)cc1	4	-9	-0.13	1	59*	-1
CCCC(C)C(=O)Nc1nc(C)c(-c2csc(Nc3cc(OC)ccc3OC)n2)s1 (stereo not drawn)	84*	53	-0.31	0	-10	2
COc1ccc(NC(=O)Nc2ccc3c(c2)CC(=O)N([C@H](C)CO)C[C@@H](C)[C@H](CN(C)C(=O)Nc2ccccc2)O3)cc1	.	.	.	1	.	0
N=c1c2c(n(Cc3ccc(Br)cc3)c3c1CCC3)CCCC2	100*	10	1.5	-1	67*	-2
COc1ccc(NC(=O)CC2C(=O)N(C)C(=S)N2Cc2cccs2)cc1 (stereo not drawn)	54*	-3	-0.58	0	6	0
Clc1cccc(COn2c(-c3ccc(Cl)cc3Cl)nc3ncccc32)c1	100*	74*	0.088	-2	12	0
COc1ccc(CN2CCC(=O)N([C@H](CO)Cc3ccccc3)CC2)cc1OC	.	.	.	2	-12	2
Cc1ccc(Nc2nc(N/N=C/c3c[nH]c4ccccc34)nc(N3CCOCC3)n2)cc1	54*	95*	0.11	29	41	32
Cc1nc2c(C#N)c(C)[nH]n2c(=O)c1Cc1ccccc1	87*	-19	0.03	-3	3	-1
COc1cc(/C=N/N=C(N)N)ccc1OCc1ccccc1Cl	101*	57	-3.1	14	55*	4
O=C(COC(=O)C1CC1)NCc1ccccc1	.	.	.	-1	.	0
CC(C)c1cccc(C(C)C)c1NC(=O)CNCc1ccccc1F	60*	21	-0.52	2	15	-1
O=[N+]([O-])c1cccc(N/N=C/c2ccc(N3CCOCC3)cc2)c1	.	.	.	6	34	2
O=C(NCC(c1ccco1)N1CCCC1)c1cc(S(=O)(=O)N2CCOCC2)ccc1Cl (stereo not drawn)	.	.	.	2	.	0
CC1CC(C)CN(C(=O)CSc2ncnc3sccc23)C1 (stereo not drawn)	.	.	.	0	.	1
CN1CCN(C(CNC(=O)c2ccc(Br)o2)c2ccc(F)cc2)CC1 (stereo not drawn)	.	.	.	-1	62*	0
O=C(CCCN1C(=O)/C(=C/c2ccccc2)SC1=S)Nc1cccc(O)c1	65*	67	1.6	-2	24	0
COc1ccc(C(=O)C2CCCN(C(=O)c3cc(C4CC4)[nH]n3)C2)c(C)c1 (stereo not drawn)	.	.	.	0	2	0
O=C1S/C(=C/c2ccc(N3CCOCC3)o2)C(=O)N1Cc1ccc(F)cc1	-3	14	-3.3	-1	45	0
Cc1ccc(CNc2ccc3c(c2)ncn3C)cc1	60*	-26	-0.47	3	8	3
CCCOc1ccc(NC(=O)CC2C(=O)N(CC)C(=S)N2Cc2cccs2)cc1 (stereo not drawn)	25	93*	0.94	0	19	-1
COc1ccc(NC(=O)CCCCC(=O)Nc2ccc(OC)cc2OC)c(OC)c1	.	.	.	1	3	0
COc1ccc(/C=N/N(C)C2=NCCN2)c(OC)c1OC	.	.	.	-2	2	0
O=C(C[C@H]1C/C=C\CCCCC(=O)OC[C@H]2CCCN2C1=O)N[C@H](CO)Cc1ccccc1	.	.	.	0	.	2
CCCCCC(=O)Nc1nc(C)c(-c2csc(Nc3cc(Cl)ccc3OC)n2)s1	62*	41	-0.45	1	-2	1
